Tested on: MCF7
Assay: Antiproliferative activity against human MCF7 cells after 72 hrs by MTT assay
Assay type: functional, cell-based
Conditions: MCF7, 72 h
How it was run: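 MCF7 breast cancer cells in exponential growth seeded at 8 × 10^3 cells/well and left 24 h to attach. Medium was then switched to serum-free RPMI containing compound at […]. Cells were cultured 72 h at 37 °C in 5% CO2, then given MTT for 4 h and solubilized. A570 was converted to cell number using a hemocytometer-based standard curve. IC50 was obtained by nonlinear regression of log concentration versus cells/well.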

| SMILES | IC50 [µM] |
| --- | --- |
| C/C1=C/C(=O)O[C@@H]2C[C@@H](CC[C@H](C)/C=C\C=C\CC1)O[C@@](OC(=O)c1ccccc1)([C@@H]1CSC(=O)N1)C2 | 1.92 |
| C/C1=C/C(=O)O[C@@H]2C[C@@H](CC[C@H](C)/C=C\C=C\CC1)O[C@@](O)([C@@H]1CSC(=O)N1Cc1ccccc1)C2 | 1.59 |
| C/C1=C/C(=O)O[C@@H]2C[C@@H](CC[C@H](C)/C=C\C=C\CC1)O[C@@](OC(=O)NCCCCl)([C@@H]1CSC(=O)N1)C2 | 25.7 |
| C/C1=C/C(=O)O[C@@H]2C[C@@H](CC[C@H](C)/C=C\C=C\CC1)O[C@@](OCCc1ccccc1)([C@@H]1CSC(=O)N1)C2 | 10 |
| CC(=O)N1C(=O)SC[C@H]1[C@@]1(O)C[C@H]2C[C@@H](CC[C@H](C)/C=C\CC/C(C)=C\C(=O)O2)O1 [N-ACETYLLATRUNCULIN B] | 4.3 |
| C/C1=C/C(=O)O[C@@H]2C[C@@H](CC[C@H](C)/C=C\CC1)O[C@@](O)([C@@H]1CSC(=O)N1)C2 [LATRUNCULIN B] | 1.91 |
| COc1ccc(CC(=O)N2C(=O)SC[C@H]2[C@@]2(OC)C[C@H]3C[C@@H](CC[C@H](C)/C=C\C=C\CC/C(C)=C\C(=O)O3)O2)cc1 | 15.4 |
| C/C1=C/C(=O)O[C@@H]2C[C@@H](CC[C@H](C)/C=C\C=C\CC1)O[C@@](OC(=O)NCCBr)([C@@H]1CSC(=O)N1)C2 | 19.4 |
| C/C1=C/C(=O)O[C@@H]2C[C@@H](CC[C@H](C)/C=C\C=C\CC1)O[C@@](OC(=O)NCCCl)([C@@H]1CSC(=O)N1)C2 | 17.3 |
| CCN1C(=O)SC[C@H]1[C@@]1(OC)C[C@H]2C[C@@H](CC[C@H](C)/C=C\C=C\CC/C(C)=C\C(=O)O2)O1 | 20.7 |
| C/C1=C/C(=O)O[C@@H]2C[C@@H](CC[C@H](C)/C=C\CC1)O[C@@](O)([C@@H]1CSC(=O)N1CO)C2 [N-HYDROXYMETHYLLATRUNCULIN B] | 2.35 |
| C/C1=C/C(=O)O[C@@H]2C[C@@H](CC[C@H](C)/C=C\C=C\CC1)O[C@@](OC(=O)Nc1ccccc1)([C@@H]1CSC(=O)N1)C2 | 7.69 |
| C/C1=C/C(=O)O[C@@H]2C[C@@H](CC[C@H](C)/C=C\C=C\CC1)O[C@@](O)([C@@H]1CSC(=O)N1)C2 [LATRUNCULIN A] | 2.08 |
| C/C1=C/C(=O)O[C@@H]2C[C@@H](CC[C@H](C)/C=C\C=C\CC1)O[C@@](OC(=O)NCc1ccccc1)([C@@H]1CSC(=O)N1)C2 | 3.5 |
| CO[C@]1([C@@H]2CSC(=O)N2)C[C@H]2C[C@@H](CC[C@H](C)/C=C\C=C\CC/C(C)=C\C(=O)O2)O1 | 10.2 |
| CCCCCCCCO[C@]1([C@@H]2CSC(=O)N2)C[C@H]2C[C@@H](CC[C@H](C)/C=C\CC/C(C)=C\C(=O)O2)O1 [15-O-OCTYLLATRUNCULIN B] | 50.1 |
| CO[C@]1([C@@H]2CSC(=O)N2C2CCCC2)C[C@H]2C[C@@H](CC[C@H](C)/C=C\C=C\CC/C(C)=C\C(=O)O2)O1 | 5.2 |
| CCN1C(=O)SC[C@H]1[C@@]1(O)C[C@H]2C[C@@H](CC[C@H](C)/C=C\C=C\CC/C(C)=C\C(=O)O2)O1 | 1.05 |
| CO[C@]1([C@@H]2CSC(=O)N2C(=O)c2ccccc2)C[C@H]2C[C@@H](CC[C@H](C)/C=C\C=C\CC/C(C)=C\C(=O)O2)O1 | 1.82 |
| CO[C@]1([C@@H]2CSC(=O)N2CCCO)C[C@H]2C[C@@H](CC[C@H](C)/C=C\C=C\CC/C(C)=C\C(=O)O2)O1 | 19.2 |
| C/C1=C/C(=O)O[C@@H]2C[C@@H](CC[C@H](C)/C=C\C=C\CC1)O[C@@](O)([C@@H]1CSC(=O)N1CO)C2 | 8.34 |
| CO[C@]1([C@@H]2CSC(=O)N2C)C[C@H]2C[C@@H](CC[C@H](C)/C=C\C=C\CC/C(C)=C\C(=O)O2)O1 | 13.1 |
| CO[C@]1([C@@H]2CSC(=O)N2Cc2ccccc2)C[C@H]2C[C@@H](CC[C@H](C)/C=C\C=C\CC/C(C)=C\C(=O)O2)O1 | 1.28 |
| CO[C@]1([C@@H]2CSC(=O)N2)C[C@H]2C[C@@H](CC[C@H](C)/C=C\CC/C(C)=C\C(=O)O2)O1 [15-METHOXYLATRUNCULIN B] | 19.3 |
| CCCCO[C@]1([C@@H]2CSC(=O)N2)C[C@H]2C[C@@H](CC[C@H](C)/C=C\CC/C(C)=C\C(=O)O2)O1 [15-O-BUTYLLATRUNCULIN B] | 50.1 |
